The target in test [1] is GalNAc-T4 Catalytic/LFL Mutant (T283S-Q285A-D464A) (Homo sapiens, UniProt Q8N4A0, D464A/Q285A/T283S). Put plainly: Transferase assay and kinetics, catalytic/LFL mutant. It counts as biochemical. Put shortly:
(§1)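 Enzyme construct residues 36–578, wild-type or site-directed mutants. Reaction: 75 mM Na cacodylate pH 6.5, 1 mM 2-mercaptoethanol, 10 mM MnCl2, 0.25 mM UDP-[3H]GalNAc, 0.004–1.4 mM (glyco)peptide and 0.02–0.2 μM enzyme, at 37 °C for 10–180 min (≤30% donor used). EDTA quench, Dowex, then Sephadex G10 to separate transfer from hydrolysis. Rates hydrolysis-corrected, 2–5 repeats; Km, Vmax and Ki from Michaelis–Menten ± substrate-inhibition fits.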

For test [2], the target named is T1, GalNAc-T4 (Homo sapiens, UniProt Q8N4A0). Description: Surface plasmon resonance binding to GalNAc-T4. The conditions noted are these: wild-type. Put shortly: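 SPR binding of glycopeptide substrate to wild-type enzyme, run with excess UDP and MnCl2 present; Kd obtained by fitting the binding data.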
Background: SPR reads the build-up and loss of mass on a sensor chip optically.

Test [3] addresses T1, GalNAc-T4. Description: STD-NMR epitope mapping with GalNAc-T4. It counts as binding. The conditions noted are these: ~877 μM glycopeptide, 13.5 μM GalNAc-T4, 75 μM UDP, 75 μM MnCl2, 298 K.
Test [4] has as its target T2, GalNAc-T4 wild-type (Homo sapiens, UniProt Q8N4A0). Put plainly: Transferase assay and kinetics, wild-type GalNAc-T4. The test is classed as biochemical. The conditions noted are these: for Activity relative to glycopeptides 4 and 5 (fold higher): from Figure 1a. Put shortly: as §1
In test [5] the target is GalNAc-T4 Lectin Flexible Loop (LFL) deletion/mutant (P463DNNP467 to GGG) (Homo sapiens, UniProt Q8N4A0, DEL463-464/N465G/N466G/P467G). Put plainly: Transferase assay and kinetics, LFL mutant. It counts as biochemical. The conditions noted are these: for UDP-GalNAc Hydrolysis %: LFL deletion/mutant, Sephadex G10 chromatography (Figure S8). Put shortly:
as §1

In test [6] the target is GalNAc-T4 Lectin Mutant (D459H) (Homo sapiens, UniProt Q8N4A0, D459H). Description: Transferase assay and kinetics, lectin mutant. It counts as biochemical. The conditions noted are these: for UDP-GalNAc Hydrolysis %: Sephadex G10 chromatography (Figure S8). In a few lines:
as §1

Test [7] concerns the target catalytic domain mutant of GalNAc-T4 (T283S-Q285A) (Homo sapiens, UniProt Q8N4A0, Q285A/T283S). Put plainly: Surface plasmon resonance binding to GalNAc-T4 catalytic mutant. The conditions noted are these: T283S/Q285A catalytic mutant (Figure S11).
Test [8] concerns the target GalNAc-T4 Catalytic Mutant (T283S-Q285A) (Homo sapiens, UniProt Q8N4A0, Q285A/T283S). Description: Transferase assay and kinetics, catalytic mutant. It counts as biochemical.
The target of test [9] is T2, GalNAc-T4 wild-type. The conditions noted are these: cited from earlier work.
Test [10] addresses T1, GalNAc-T4. The conditions noted are these: in presence of GalNAc-T4, UDP, MnCl2; cited from earlier work.
For test [11], the target named is T1, GalNAc-T4. The conditions noted are these: wild-type GalNAc-T4, excess UDP and MnCl2; saturation not achieved; cited from earlier work.
In test [12] the target is GalNAc-T4 catalytic mutant (T283S, Q285A), residues 36-578 (human, UniProt Q8N4A0 36-578, T283S | Q285A). Description: SPR.
Test [13] addresses GalNAc-T4 (polypeptide GalNAc-transferase 4), wild type, residues 36-578 (human, UniProt Q8N4A0 36-578). Description: SPR.

“And” between values parts separate entries of the source, which are not always exact repeats. Equal entries are not always repeated. Ends that are not written are not given here. Peptide text beside a SMILES is read from it. * marks the point of attachment. αGalNAc = CC(=O)N[C@@H]1[C@@H](O)[C@@H](O)[C@@H](CO)O[C@@H]1*

For the molecule `CC(=O)N[C@H]1[C@@H](O[C@H](C)[C@H](NC(=O)CNC(=O)[C@H](C)NC(=O)CNC(=O)[C@H](C)NC(=O)CNC(=O)[C@H](C)NC(=O)CNC(=O)[C@@H](NC(=O)[C@H](C)NC(=O)CN)[C@@H](C)O[C@H]2O[C@H](CO)[C@H](O)[C@H](O)[C@H]2NC(C)=O)C(=O)N[C@H](C(=O)N2CCC[C@H]2C(=O)NCC(=O)N2CCC[C@H]2C(=O)NCC(N)=O)[C@@H](C)O)O[C@H](CO)[C@H](O)[C@@H]1O` [compound 6] (H-GAT(αGalNAc)GAGAGAGT(αGalNAc)TPGPG-NH2; N-terminus and C-terminus assumed), the “Km relative to catalytic mutant (fold lower)” value in [1] was roughly 4 fold. For the same molecule, the “Kd (SPR) relative to Km (fold higher)” value on GalNAc-T4 [2] is on record as roughly 2 fold. Also, the “STD-NMR response, H2 proton of the GalNAc at Thr11” value on GalNAc-T4 [3] (catalytic domain bound neighboring GalNAc) worked out at 50%. Besides, on GalNAc-T4 [3] (remote lectin bound GalNAc), the “STD-NMR response, H2 proton of the GalNAc at Thr3” value was 90%. Besides, at GalNAc-T4 wild-type [4], the “Catalytic efficiency (Vmax/Km) relative to peptide 3 (fold higher)” value is reported as roughly 1.5 fold; the “Catalytic efficiency (Vmax/Km) relative to peptide 4 (fold higher)” value is reported as roughly 150 fold; the “Km relative to peptide 3 (fold lower)” value was roughly 1.3 fold; the “Activity relative to glycopeptides 4 and 5 (fold higher)” value is roughly 10 fold. In addition, the “Apparent Vmax relative to wt GalNAc-T4 (fold higher)” value in [5] (LFL mutant) is recorded as roughly 2 fold. In [6], the “Km increase relative to wt GalNAc-T4” value is listed as roughly 20 fold, the “Vmax decrease relative to wt GalNAc-T4” value is listed as roughly 5 fold and the “UDP-GalNAc Hydrolysis %” value is reported as roughly 20%. In addition, the “Kd by SPR relative to wt transferase (fold higher)” value in [7] is recorded as roughly 6 fold. In addition, in test [8], the “Catalytic efficiency Vmax/Km as fraction of wt” value is recorded as “about 1/2”; the “Initial Vmax relative to wt transferase (fold higher)” value is recorded as roughly 2 fold; the “Km relative to wt (fold higher)” value was ~4 fold and ~3 fold.
AGAGT*TPGPGAGAT*GA [compound 5]: the “Apparent activity and Vmax as fraction of the values for the catalytic and LFL mutants” value in test [1] is given as 1/4. Moreover, the “UDP-GalNAc Hydrolysis %” value in test [5] was roughly 50%. The “Reduction in catalytic efficiency compared to wt GalNAc-T4” value in test [5] (LFL mutant) is roughly 50%. Moreover, in test [8], the “Catalytic activity (Vmax) as fraction of wt GalNAc-T4 activity” value is 1/3 and the “Km relative to wt (fold higher)” value is roughly 2 fold.
AGAGTTPGPGAGAT*GA [compound 2]: on GalNAc-T4 wild-type [9], the “Glycosylation by GalNAc-T4 (in words)” value is on record as “imperceptibly glycosylated”. Further, in test [5], the “UDP-GalNAc Hydrolysis %” value is reported as roughly 90%.
As for GAGAGAGT*TPGPG [compound 4], in test [1], the “Apparent activity and Vmax as fraction of the values for the catalytic and LFL mutants” value is 1/4. For the same molecule, the “UDP-GalNAc Hydrolysis %” value in test [5] is on record as roughly 50%. Besides, the “Reduction in catalytic efficiency compared to wt GalNAc-T4” value in test [5] (LFL mutant) is roughly 50%. For the same molecule, in [6], the “Catalytic efficiency relative to wt transferase (fold higher)” value is listed as roughly 2 fold and the “Vmax relative to wt transferase (fold higher)” value is listed as roughly 2 fold. Also, in test [8], the “Catalytic activity (Vmax) as fraction of wt GalNAc-T4 activity” value was 1/3 and the “Km relative to wt (fold higher)” value is roughly 2 fold.
For GAGAGAGTTPGPG [compound 1], the “STD-NMR enhancements (in words)” value on GalNAc-T4 [10] is on record as “No significant STD enhancements”. Besides, the “Glycosylation by GalNAc-T4 (in words)” value at GalNAc-T4 wild-type [9] is “imperceptibly glycosylated”. For the same molecule, the “UDP-GalNAc Hydrolysis %” value in test [5] is roughly 90%.
GAT*GAGAGAGTTPGPG [compound 3]: the “Km relative to wt (fold higher)” value in [1] is given as roughly 2 fold. At GalNAc-T4 wild-type [4], the “Catalytic efficiency (Vmax/Km) relative to peptide 4 (fold higher)” value is roughly 100 fold; the “Km relative to peptide 4 (fold lower)” value is roughly 12 fold; the “Vmax relative to peptide 4 (fold higher)” value was roughly 8 fold; the “Activity relative to glycopeptides 4 and 5 (fold higher)” value was roughly 10 fold. In test [6], the “Km increase relative to wt GalNAc-T4” value is roughly 20 fold and the “UDP-GalNAc Hydrolysis %” value is roughly 70%. Also, the “Km relative to wt (fold higher)” value in test [8] was roughly 2 fold. Also, the “Kd by SPR (in words)” value on GalNAc-T4 [11] was “in the mM range”.

B1: diglycopeptide 6, GAT*GAGAGAGT*TPGPG (peptide)
peptide: GATGAGAGAGTTPGPG
modifications: not fully specified (residues 3, 11); printed as GAT*GAGAGAGT*TPGPG
A word on the Kd: it is the constant that tells how readily two partners part at equilibrium. Read a low Kd as a tighter complex. For B1, the “fold change of Kd against the wt transferase” value in test [12] is roughly 6 fold. Also, in test [13], the dissociation constant (Kd) turned out to be 70 ± 15 µM.

The record behind these values is publication PMC6161044 (ACS Central Science, 2018).
